Ends that are not written are not given here.
How the values were obtained:
rat erythrocytes = experiment: Hemolysis assay; format: cell-based, Sprague-Dawley rats; conditions: for concentration inducing hemolysis relative to MICs: hemolytic concentration / MIC
How it was run: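 Sprague-Dawley rat blood was drawn from the abdominal aorta into heparin. RBCs were centrifuged, washed and made up as a 10% suspension in saline. Peptides, twofold-diluted in saline, were incubated with the RBCs at 37°C for 1 h, then spun 10 min, and supernatant A540 was read. Controls were saline (0%) and 1% Triton X-100 (100%). Hemolysis % = (Am − An)/(Ap − An) × 100.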

mammalian cells = experiment: Cytotoxicity assay; format: cell-based, human; conditions: for cytotoxicity: in words, MTT, HaCaTs and HUVECs, 24 h; for concentration inducing cytotoxicity relative to MICs: cytotoxic concentration / MIC
How it was run: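 HUVECs and HaCaTs in log phase were trypsinised, adjusted to 5 × 10^4 cells/ml, seeded and left to adhere overnight. Cells were exposed to a range of peptide concentrations (peptides in sterile water) for 24 h at 37°C, 5% CO2, with untreated wells as controls. MTT (5 mg/ml stock) was added for 4 h, the supernatant was removed, formazan was dissolved in DMSO, and A490 was read.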

[1] = system: six strains of pathogenic fungi and five strains of pathogenic bacteria; experiment: MIC determination, whole panel of fungi and bacteria; format: cell-based; conditions: in words
A. baumannii GD003 = experiment: Drug resistance development, serial passage; format: cell-based, Acinetobacter baumannii; conditions: A. baumannii GD003, serial passage at sub-MIC for 30 days, 96-well plates
How it was run: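 A. baumannii GD003 was activated in liquid culture and grown 12 h. It was diluted to 5 × 10^5 cells/ml in MHB and tested by broth microdilution in 96-well plates (37°C, 24 h; MIC = lowest concentration with no visible growth). Cells from the half-MIC well were carried into the next round and the MIC was re-measured, repeating over 30 days.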

A. baumannii = experiment: Murine lung infection; format: in vivo, BALB/c mice; conditions: 40 mg/kg intravenously for three consecutive days

Row | Sequence | hemolytic activity (rat erythrocytes; in words, 10% rat RBC, 37°C, 1 h (Fig. 3A)) | cytotoxicity (mammalian cells) | antimicrobial activity [1] | concentration with hemolytic activity (rat erythrocytes; 10% rat RBC, 37°C, 1 h) | concentration inducing hemolysis relative to MICs (rat erythrocytes) | concentration inducing cytotoxicity relative to MICs (mammalian cells) | MIC after 30 passages of induced resistance (A. baumannii GD003) | H&E staining of off-target tissues (heart, liver, kidney) (A. baumannii)
1 | GIWDMIRKVRTVIRKAKQIKTFINGKGVQ [AMP-11] | potent hemolytic activity | moderate cytotoxicity | – | – | – | – | – | –
2 | VTFVRLAGVASAVKTKAG [peptide 26] | – | – | lacks antimicrobial activity | – | – | – | – | –
3 | WFHFFQRGSYNGI [AMP-29] | – | low cytotoxicity | – | 50 µM | 4 fold | > 32 fold | – | –
4 | WLGSKIKAAKMKVGMWGAVGLRHN [AMP-24] | – | low cytotoxicity | – | – | at least 32 fold | at least 32 fold | 12.5 µM | no obvious immune cell infiltrations were observed

Reference: PMC11797553 (Science Advances, 2025)
